From ChEMBL document CHEMBL4680103, “In Vitro and in Vivo Anti-Trypanosoma cruzi Activity of New Arylamine Mannich Base-Type Derivatives” (J Med Chem, 2016)
Calls of active or inactive are those of the source. No cut-off for these calls is given here.

How the values were obtained:
Trypanosoma cruzi [1] = assay: Antitrypanosomal activity against Trypanosoma cruzi infected in African green monkey Vero cells assessed as reduction in number of amastigotes per infected cell measured up to 10 days by Giemsa staining based hemocytometry; format: functional; details: time day <=10
Method in brief: (§1)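 Vero cells infected with metacyclic forms (10:1) were exposed to one concentration per compound immediately after infection for 12 h at 37 °C, 5% CO2. After washing, cultures were kept 10 days with fresh medium every 48 h. Every 48 h, % infected cells and amastigotes per infected cell (200 Giemsa-stained cells) and medium trypomastigotes (Neubauer) were scored. Means of three experiments.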

Trypanosoma cruzi [2] = assay: Antitrypanosomal activity against Trypanosoma cruzi infected in African green monkey Vero cells assessed as reduction in infection rate measured up to 10 days by Giemsa staining based hemocytometry; format: functional; details: time day <=10; method in brief: as §1
Trypanosoma cruzi [3] = assay: Antitrypanosomal activity against Trypanosoma cruzi Arequipa epimastigote forms incubated for 72 hrs by hemocytometry; format: functional, organism-based
Method in brief: (§2)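 Epimastigotes grown in MTL medium with 10% inactivated FBS at 28 °C. Compounds were dissolved in DMSO (0.01% v/v) and added at 0.1–100 µM for 72 h. Parasites were counted in a Neubauer chamber. IC50 (50% growth inhibition) was derived by linear regression of Kc values. Values are averages of four determinations.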

Trypanosoma cruzi [4] = assay: Antitrypanosomal activity against Trypanosoma cruzi Tulahuen epimastigote forms incubated for 72 hrs by hemocytometry; format: functional, organism-based; method in brief: as §2
Vero = assay: Cytotoxicity in African green monkey Vero cells incubated for 72 hrs; format: cell-based; details: Chlorocebus sabaeus
Trypanosoma cruzi [5] = assay: Antitrypanosomal activity against Trypanosoma cruzi Arequipa trypomastigotes infected in BALB/c mouse assessed as parasitemia re-activation level measured during chronic phase ( day 90 post infection) at 50 mg/kg, po dosed on alternating days (7 to 15 days post infection) relative to acute phase infection (reference value: […]%); format: functional
Trypanosoma cruzi [6] = assay: Antitrypanosomal activity against Trypanosoma cruzi Arequipa trypomastigotes infected in BALB/c mouse assessed as reduction in parasitemia level in adipose tissue measured during acute phase (days 0 to 40 post infection) at 100 mg/kg, po dosed on alternating days (7 to 15 days post infection) by PCR analysis; format: functional, organism-based
Trypanosoma cruzi [7] = assay: (§3) Antitrypanosomal activity against Trypanosoma cruzi Arequipa trypomastigotes infected in BALB/c mouse assessed as reduction in parasitemia level in heart measured during acute phase (days 0 to 40 post infection) at 100 mg/kg, po dosed on alternating days (7 to 15 days post infection) by PCR analysis; format: functional, organism-based
Trypanosoma cruzi [8] = assay: as §3, with “stomach” for “heart”; format: functional, organism-based
Trypanosoma cruzi [9] = assay: as §3, with “muscle” for “heart”; format: functional, organism-based
Trypanosoma cruzi [10] = assay: Antitrypanosomal activity against Trypanosoma cruzi Arequipa trypomastigotes infected in BALB/c mouse assessed as reduction in splenomegaly by measuring weight percent of spleens […] at 100 mg/kg, po dosed on alternating days (7 to 15 days post infection) by PCR analysis (reference value: 1.603%); format: functional
Trypanosoma cruzi [11] = assay: Inhibition of Trypanosoma cruzi Arequipa Fe-SOD at <50 uM by NBT dye based spectrophotometry; details: dose microM <50
Method in brief: (§4)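 Fe-SOD source: Arequipa epimastigote homogenate (STE buffer pH 7.8, sonication, centrifugation, supernatant; protein by Bradford); CuZn-SOD was commercial human erythrocyte enzyme. Activity was measured as NBT reduction by superoxide in 50 mM potassium phosphate pH 7.8, with compounds at 5 concentrations (1–100 µM). A560 was read before and after 10 min under lamp light with stirring. Three rate determinations; Newman–Keuls test.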

[12] = target: Superoxide dismutase [Cu-Zn] (Homo sapiens, UniProt P00441); assay: Inhibition of human erythrocyte CuZn-SOD at 100 uM by NBT dye based spectrophotometry; method in brief: as §4
[13] = Genotoxicity in Salmonella typhimurium TA102 at 0.03 to 2.25 ug/plate incubated for 48 hrs in presence of liver S9 fraction by Ames test; format: toxicity, subcellular; details: salmonella enterica subsp. enterica serovar typhimurium, s9, 48 h
Method in brief: (§5)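 Preincubation Ames assay. […] Top agar with trace histidine/biotin (0.05 mM each) was added and poured onto glucose minimal agar. Plates were incubated 48 h at 37 °C and His+ revertants counted. DMSO was the negative control, with strain-appropriate positive controls. Technical triplicates.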

[14] = Genotoxicity in Salmonella typhimurium TA102 at 0.03 to 2.25 ug/plate incubated for 48 hrs in absence of liver S9 fraction by Ames test; format: toxicity; details: salmonella enterica subsp. enterica serovar typhimurium, s9, 48 h; method in brief: as §5
[15] = Genotoxicity in Salmonella typhimurium TA1535 at 0.03 to 2.25 ug/plate incubated for 48 hrs in presence of liver S9 fraction by Ames test; format: toxicity, subcellular; details: salmonella enterica subsp. enterica serovar typhimurium, s9, 48 h; method in brief: as §5
[16] = Genotoxicity in Salmonella typhimurium TA1537 at 0.03 to 2.25 ug/plate incubated for 48 hrs in presence of liver S9 fraction by Ames test; format: toxicity, subcellular; details: salmonella enterica subsp. enterica serovar typhimurium, s9, 48 h; method in brief: as §5
[17] = Genotoxicity in Salmonella typhimurium TA1537 at 0.03 to 2.25 ug/plate incubated for 48 hrs in absence of liver S9 fraction by Ames test; format: toxicity; details: salmonella enterica subsp. enterica serovar typhimurium, s9, 48 h; method in brief: as §5

Chain of Superoxide dismutase [Cu-Zn] (P00441 whole entry): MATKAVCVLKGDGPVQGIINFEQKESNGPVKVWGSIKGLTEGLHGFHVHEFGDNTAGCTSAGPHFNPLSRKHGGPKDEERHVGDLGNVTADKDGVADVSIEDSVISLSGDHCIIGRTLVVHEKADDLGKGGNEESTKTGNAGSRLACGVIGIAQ

With `O=C(CCN1CCN(c2ccc(F)cc2)CC1)c1csc2ccc(F)cc12` the “inhibition (INH)” value (Trypanosoma cruzi [1]) was 49%, the “inhibition (INH)” value (Trypanosoma cruzi [2]) was 54% and the IC50 (Trypanosoma cruzi [3]) was 30.7 µM. The IC50 (Trypanosoma cruzi [4]) was 0.4 µM, the IC50 (Vero) was 759 µM and the Activity (Trypanosoma cruzi [5]) was 0%. The Activity (Trypanosoma cruzi [6]) was “Active”, the Activity (Trypanosoma cruzi [7]) was “Active” and the Activity (Trypanosoma cruzi [8]) was “Active”. For the same compound, the Activity (Trypanosoma cruzi [9]) was “Active”, the Spleen weight percent (Trypanosoma cruzi [10]) was 0.825% and the inhibition (Trypanosoma cruzi [11]) was 100%. The inhibition [12] was “inactive”, the Activity [13] was “Non-Toxic” and the Activity [14] was “Non-Toxic”. For the same compound, the Activity [15] was “Non-Toxic”, the Activity [16] was “Non-Toxic” and the Activity [17] was “Non-Toxic”.
With `O=C(CCN1CCN(c2ccc(C(F)(F)F)cc2)CC1)c1csc2ccc(F)cc12` the “inhibition (INH)” value (Trypanosoma cruzi [1]) was 64%, the “inhibition (INH)” value (Trypanosoma cruzi [2]) was 47% and the IC50 (Trypanosoma cruzi [3]) was 51.7 µM. For the same compound, the IC50 (Trypanosoma cruzi [4]) was 14 µM, the IC50 (Vero) was 896 µM and the Activity (Trypanosoma cruzi [6]) was “Active”. For the same compound, the Activity (Trypanosoma cruzi [7]) was “Active”, the Activity (Trypanosoma cruzi [8]) was “Active” and the Activity (Trypanosoma cruzi [9]) was “Active”. The Spleen weight percent (Trypanosoma cruzi [10]) was 1.041%, the inhibition [12] was “inactive” and the Activity [13] was “Non-Toxic”. For the same compound, the Activity [14] was “Non-Toxic”, the Activity [15] was “Non-Toxic” and the Activity [16] was “Non-Toxic”. For the same compound, the Activity [17] was “Non-Toxic”.
